Results published in ChEMBL document CHEMBL3525985, “Regiospecificity and stereospecificity of human UDP-glucuronosyltransferases in the glucuronidation of estriol, 16-epiestriol, 17-epiestriol, and 13-epiestradiol” (Drug Metab Dispos, 2013).
Each block holds one compound with its values, some of them ahead of it.

Assays:
Type in all cases: ADME
[1] = target: T1, UDP-glucuronosyltransferase 2A1 (Homo sapiens, UniProt P0DTE4); experiment: Drug metabolism assessed as recombinant human C-terminal His-tagged UGT2A1-mediated 17-epiestriol-17-glucuronide formation at 5 mg after 5 hrs by NMR spectroscopic analysis in presence of UDPGA
T1 sequence (P0DTE4 whole entry): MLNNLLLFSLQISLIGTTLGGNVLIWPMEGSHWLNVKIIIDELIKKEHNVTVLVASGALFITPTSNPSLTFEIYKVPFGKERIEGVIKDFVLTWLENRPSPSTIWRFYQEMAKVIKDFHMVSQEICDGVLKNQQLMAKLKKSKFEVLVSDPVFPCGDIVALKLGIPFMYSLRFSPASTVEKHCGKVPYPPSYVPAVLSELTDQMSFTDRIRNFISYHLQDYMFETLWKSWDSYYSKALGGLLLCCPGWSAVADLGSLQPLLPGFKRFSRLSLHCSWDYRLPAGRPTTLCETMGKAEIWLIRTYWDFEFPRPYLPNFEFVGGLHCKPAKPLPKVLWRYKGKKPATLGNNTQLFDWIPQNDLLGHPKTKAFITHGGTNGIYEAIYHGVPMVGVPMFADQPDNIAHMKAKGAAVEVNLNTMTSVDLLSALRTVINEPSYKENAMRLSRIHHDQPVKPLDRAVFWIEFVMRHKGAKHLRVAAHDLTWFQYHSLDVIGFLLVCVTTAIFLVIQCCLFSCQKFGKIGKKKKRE

[2] = target: T2, UDP-glucuronosyltransferase 1A4 (Homo sapiens, UniProt P22310); experiment: Drug metabolism assessed as recombinant human C-terminal His-tagged UGT1A4-mediated 17-epiestriol-16-glucuronide formation at 200 uM after 15 to 60 mins by HPLC analysis in presence of UDPGA; settings: recombinant enzyme
T2 sequence (P22310 whole entry): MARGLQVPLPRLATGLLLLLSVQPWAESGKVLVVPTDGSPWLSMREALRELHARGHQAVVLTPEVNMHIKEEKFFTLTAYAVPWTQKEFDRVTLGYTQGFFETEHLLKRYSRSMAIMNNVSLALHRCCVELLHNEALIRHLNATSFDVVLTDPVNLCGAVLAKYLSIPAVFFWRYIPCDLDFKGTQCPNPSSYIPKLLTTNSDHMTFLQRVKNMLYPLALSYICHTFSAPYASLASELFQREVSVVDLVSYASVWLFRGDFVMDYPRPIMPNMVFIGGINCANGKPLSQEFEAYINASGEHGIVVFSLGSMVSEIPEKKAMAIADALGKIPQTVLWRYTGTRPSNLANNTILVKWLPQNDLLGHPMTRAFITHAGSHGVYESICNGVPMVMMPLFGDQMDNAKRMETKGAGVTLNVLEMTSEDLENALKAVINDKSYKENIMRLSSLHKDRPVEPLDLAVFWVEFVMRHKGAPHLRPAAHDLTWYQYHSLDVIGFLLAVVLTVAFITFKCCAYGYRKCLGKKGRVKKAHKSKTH
Method in brief: (§1)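 Screening at a single substrate concentration of 200 μM, in triplicate. The reaction used 5 or 50 µg of UGT-enriched insect cell membranes in 50 mM phosphate pH 7.4 with 10 mM MgCl₂ and 5 mM UDPGA, 10% final DMSO. Incubation was 15–60 min at 37°C. Perchloric acid stopped the reaction and supernatants were analysed by HPLC. Controls lacked UDPGA. Rates were normalized to relative UGT expression level.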

[3] = target: T3, UDP-glucuronosyltransferase 2B15 (Homo sapiens, UniProt P54855); experiment: Drug metabolism assessed as recombinant human C-terminal His-tagged UGT2B15-mediated 13-epiestradiol-3-glucuronide/13-epiestradiol-17-glucuronide formation at 200 uM after 15 to 60 mins by HPLC analysis in presence of UDPGA; settings: recombinant enzyme, in the assay text read “UGT2B15-mediated” for “C-terminal His-tagged UGT2B15-mediated”
T3 sequence (P54855 whole entry): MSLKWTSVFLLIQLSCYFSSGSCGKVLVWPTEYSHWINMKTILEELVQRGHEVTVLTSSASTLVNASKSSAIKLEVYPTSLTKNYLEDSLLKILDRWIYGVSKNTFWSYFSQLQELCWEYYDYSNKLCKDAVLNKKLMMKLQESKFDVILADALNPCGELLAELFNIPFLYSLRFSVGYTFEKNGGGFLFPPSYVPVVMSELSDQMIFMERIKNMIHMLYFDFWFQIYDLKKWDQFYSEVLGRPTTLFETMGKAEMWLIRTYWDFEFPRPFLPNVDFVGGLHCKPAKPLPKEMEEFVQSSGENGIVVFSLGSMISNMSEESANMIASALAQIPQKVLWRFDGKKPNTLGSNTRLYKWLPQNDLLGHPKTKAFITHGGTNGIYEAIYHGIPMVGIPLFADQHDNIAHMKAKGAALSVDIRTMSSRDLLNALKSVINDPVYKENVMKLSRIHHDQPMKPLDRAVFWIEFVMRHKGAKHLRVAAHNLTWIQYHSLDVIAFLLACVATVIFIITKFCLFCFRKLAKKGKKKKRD
Method in brief: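 UGT2B15 was a commercial enzyme without a His-tag, so rates were not normalized to expression. Screening used 200 μM substrate in triplicate, with membranes in 50 mM phosphate pH 7.4, 10 mM MgCl₂, 5 mM UDPGA and 10% DMSO. Incubation was 15–60 min at 37°C. The reaction was stopped with perchloric acid and analysed by HPLC. Controls lacked UDPGA.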

[4] = target: UDP-glucuronosyltransferase 1A10 (Homo sapiens, UniProt Q9HAW8, F93G); experiment: Drug metabolism assessed as human UGT1A10 F93G mutant-mediated estradiol-3-glucuronide formation at 200 uM after 15 to 60 mins by HPLC analysis in presence of UDPGA; method in brief: as §1
[5] = target: T4, UDP-glucuronosyltransferase 2B17 (Homo sapiens, UniProt O75795); experiment: Drug metabolism assessed as recombinant human C-terminal His-tagged UGT2B17-mediated estriol-17-glucuronide formation after 15 to 60 mins by Michaelis-Menten equation analysis in presence of UDPGA; settings: recombinant enzyme
T4 sequence (O75795 whole entry): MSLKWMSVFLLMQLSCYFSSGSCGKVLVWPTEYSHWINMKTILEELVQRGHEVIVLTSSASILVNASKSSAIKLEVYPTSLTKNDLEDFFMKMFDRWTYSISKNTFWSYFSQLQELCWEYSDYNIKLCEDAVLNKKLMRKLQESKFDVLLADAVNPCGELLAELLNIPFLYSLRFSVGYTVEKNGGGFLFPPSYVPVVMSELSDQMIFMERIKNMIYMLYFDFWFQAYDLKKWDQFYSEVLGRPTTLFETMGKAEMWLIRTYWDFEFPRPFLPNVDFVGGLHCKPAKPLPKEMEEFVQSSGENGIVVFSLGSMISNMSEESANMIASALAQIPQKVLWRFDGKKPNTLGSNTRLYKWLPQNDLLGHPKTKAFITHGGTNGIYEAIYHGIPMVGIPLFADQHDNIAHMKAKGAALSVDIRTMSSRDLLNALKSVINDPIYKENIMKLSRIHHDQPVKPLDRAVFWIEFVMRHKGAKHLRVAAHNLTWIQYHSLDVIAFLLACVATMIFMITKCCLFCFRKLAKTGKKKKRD

Sequence of UDP-glucuronosyltransferase 1A10 (Q9HAW8 26-530 F93G limits assumed): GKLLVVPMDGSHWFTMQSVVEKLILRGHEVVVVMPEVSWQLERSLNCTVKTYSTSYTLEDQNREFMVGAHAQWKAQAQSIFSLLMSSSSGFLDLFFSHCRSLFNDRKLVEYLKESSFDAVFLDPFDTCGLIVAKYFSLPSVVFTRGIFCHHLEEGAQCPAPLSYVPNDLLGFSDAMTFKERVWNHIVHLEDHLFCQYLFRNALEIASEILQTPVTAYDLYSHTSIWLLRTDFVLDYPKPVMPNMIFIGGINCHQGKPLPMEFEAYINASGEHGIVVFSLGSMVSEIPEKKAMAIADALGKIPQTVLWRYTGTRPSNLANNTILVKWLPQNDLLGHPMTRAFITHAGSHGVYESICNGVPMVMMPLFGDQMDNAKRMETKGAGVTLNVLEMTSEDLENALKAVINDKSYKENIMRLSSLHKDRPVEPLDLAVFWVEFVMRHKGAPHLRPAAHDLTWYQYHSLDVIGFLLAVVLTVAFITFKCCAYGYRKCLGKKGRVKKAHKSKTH

Drug metabolism [1]: metabolite_detected
Drug metabolism [2]: metabolite_detected
SMILES: C[C@]12CC[C@@H]3c4ccc(O)cc4CC[C@H]3[C@@H]1C[C@@H](O)[C@H]2O

Drug metabolism [3]: metabolite_detected
SMILES: C[C@@]12CC[C@@H]3c4ccc(O)cc4CC[C@H]3[C@@H]1CC[C@@H]2O

Drug metabolism [4]: metabolite_detected
SMILES: C[C@]12CC[C@@H]3c4ccc(O)cc4CC[C@H]3[C@@H]1CC[C@@H]2O [ESTRADIOL]

Drug metabolism [5]: 4 pmol/min/mg
SMILES: C[C@]12CC[C@@H]3c4ccc(O)cc4CC[C@H]3[C@@H]1C[C@@H](O)[C@@H]2O [ESTRIOL]
